An excerpt weighted towards active compounds, which were near 1.5% of everything screened.
AF4-AF9 inh – MLL-AF4/AF9 protein interaction inhibition; 350,000 compounds, 0.47% hits; AlphaScreen, biotin-AF4 peptide binding to FLAG-AF9; inhibition, % at 10 µM;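 active = every replicate reaching a set inhibition limit, whatever the replicate mean, cut at about 25% in these data; inconclusive = mean inhibition reaches that limit but some replicates miss it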
dFosB act-1 – mouse delta FosB homodimer activation. P13346. purified delta FosB, TAMRA-CDK5 oligo fluorescence polarization; percent of positive-control signal above neutral wells. activation, % at 25 µM. 340,000 compounds, 0.99% hits. AID 493131;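 active = mean activation above about 17%, with every replicate also reaching it, limit read from the data, passing the limit was not always enough; inconclusive = only one of the two conditions met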
Target sequence (P13346 whole entry, looked up): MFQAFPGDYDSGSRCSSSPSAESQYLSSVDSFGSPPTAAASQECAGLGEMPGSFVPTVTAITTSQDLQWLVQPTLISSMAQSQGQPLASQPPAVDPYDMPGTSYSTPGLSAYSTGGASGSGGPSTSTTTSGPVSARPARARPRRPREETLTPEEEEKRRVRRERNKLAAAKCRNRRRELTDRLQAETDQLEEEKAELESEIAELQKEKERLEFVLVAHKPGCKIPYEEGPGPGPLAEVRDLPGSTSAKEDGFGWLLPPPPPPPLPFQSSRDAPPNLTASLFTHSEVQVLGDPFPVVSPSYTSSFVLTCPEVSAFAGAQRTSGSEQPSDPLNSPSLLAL
RAD54 inh – blocks human RAD54 Holliday junction branch migration; FAM/BHQ fluorescence; inhibition, % at 10.4 µM; 360,000 compounds, 0.14% hits; AID 602329;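 active = mean normalized replicate activity at least 40 and at least half of replicates scoring 40 or more; inconclusive = only one of the two criteria met; inactive = mean below 40 and under half of replicates reaching 40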;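 also: inhibitors cause a drop in the FAM fluorescence signal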
S100A4 MyoIIA – inhibitors of human S100A4 binding to myosin IIA peptide; S100A4/TAMRA-MyoIIA peptide fluorescence polarization; P26447; 360,000 compounds, 0.14% hits; AID 652163; inhibition, % at 10.7 µM;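 active = mean inhibition of at least 70% across replicates, with every replicate also reaching that level; inconclusive = mean inhibition reaches 70% but some replicates fall short; inactive = mean inhibition below 70%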
Target sequence (P26447 whole entry, looked up): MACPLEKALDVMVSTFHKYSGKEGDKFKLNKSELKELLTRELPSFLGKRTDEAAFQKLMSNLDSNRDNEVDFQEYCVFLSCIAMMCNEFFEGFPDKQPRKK
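Test system: S100A4 monomer protein. Medium: HEPES buffer with Ca2+, pH 7.2. Reagent: fluorescent myosin IIA peptide, 5 nM. Compound dosing: single-point compound testing. Timing: 5 min between mix addition and reading. Benchmarks: DMSO neutral and TFP positive wells.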
RAD52 anneal inh – RAD52 (human) annealing inhibition; recombinant RAD52 DNA annealing, FRET fluorescence; AID 651710; 360,000 compounds, 0.46% hits; inhibition, % at 18.7 µM;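 active = every replicate showing at least 50% inhibition; inconclusive = mean inhibition at least 50% but not in every replicate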
dFosB act-2 – activators of mouse delta FosB homodimer DNA binding. purified delta FosB, TAMRA-CDK5 oligo fluorescence polarization; normalised: neutral wells 0, positive control 100. AID 588690. 2,400 tested, under 10 active. shares compounds with dFosB act-1. activation, % at 24.9 µM;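 active = highest replicate activation at or above 34% and every replicate reaching that threshold; inconclusive = meets only one of the two criteria; inactive = meets neither criterion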;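 also: higher polarization means more probe DNA bound by delta FosB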
A number is an active result; . = inactive; ? = inconclusive; / = no result given.

SMILES	AF4-AF9 inh	dFosB act-1	RAD54 inh	S100A4 MyoIIA	RAD52 anneal inh	dFosB act-2
N=c1oc2cc(O)ccc2cc1C(=O)Nc1ccc(Cl)cc1	.	27	.	.	.	.
CCc1ccc(NC(=O)c2c(C(=O)Nc3ccccc3)sc3nc(C)cc(=O)n23)cc1	.	35	/	.	.	.
CC(C)NC(=O)N1C[C@@H]2[C@H](c3ccccc31)[C@H](CO)N2C(=O)c1ccccc1F	.	/	.	.	.	/
CCc1ccc(-n2c(SCC(=O)c3ccc4c(c3)NC(=O)CO4)nc3ccccc3c2=O)cc1	.	.	/	.	.	/
COCC(=O)N1CC2(CCN(Cc3ccccc3)CC2)c2c(n(C)c3cc(OC)ccc23)[C@H]1CO	.	/	/	.	.	/
O=C(CN1C(=O)NC2(CCc3ccccc3C2)C1=O)Nc1ccc(Cl)cc1F (stereo unspecified)	.	40.1	/	.	.	.
Cc1ccc(-c2ccc3c(c2)O[C@@H](CN(C)C(=O)CN(C)C)[C@H](C)CN([C@H](C)CO)S3(=O)=O)cc1	.	/	.	.	.	/
N#Cc1c(NCCN)nc(-c2ccco2)c2c1CCCC2	/	25.5	/	/	/	.
Oc1ccc(C[C@H]2CNC(=S)N2CC2CCCN2C[C@H](Cc2ccc(O)cc2)N2C[C@H](Cc3ccccc3)N(CCc3ccccc3)C2=S)cc1 (stereo partly specified)	.	65.3	.	.	.	.
COc1ccc(/C=N/Nc2nc(Nc3ccccc3)nc(N3CCCC3)n2)cc1	.	47	/	.	.	.
Cc1cccc(NC(=O)/C(C#N)=C/c2cn(CC(=O)NCc3ccco3)c3ccccc23)c1C	/	37	/	/	/	.
CCOc1ccc(CNC(=O)C2CCN(c3nnc(C)c4c(C)n(-c5ccc(C)cc5)nc34)CC2)cc1	.	78	.	.	.	.
CCOc1cc(/C=N\Nc2nc(Nc3ccccc3)nc(N3CCOCC3)n2)ccc1OC(=O)c1ccco1	/	48	/	/	/	.
COc1ccc(Cl)cc1NC(=O)Cn1nnc(C(=O)NCc2ccc3c(c2)OCO3)c1N	.	39	.	.	.	.
Cc1ccc(-c2nn(CC(=O)NC(C)c3ccccc3)c(=O)c3ccccc23)cc1 (stereo unspecified)	/	28	.	/	/	.
COc1ccc2cc(C#N)c(SCC(=O)NNC(=O)Cc3ccccc3)nc2c1	/	68.2	.	/	/	.
O=C1NC(=O)/C(=C\c2ccc(OCc3cccc([N+](=O)[O-])c3)cc2)N1	.	31	/	.	.	.
CCCn1c(N)c(C(=O)CSc2nc3ncc(Cl)cc3[nH]2)c(=O)n(C)c1=O	.	27.6	.	.	.	.
COc1ccccc1S(=O)(=O)N1C[C@@H](O)COC[C@@H]2O[C@H](CC(=O)O)CC[C@H]21	.	/	.	.	.	/
COc1ccccc1NC(=O)c1ccc2nc(-c3ccccc3)c(-c3ccccc3)nc2c1	/	.	.	/	/	/
CC(C)NC(=O)N(C)C[C@@H]1OCCCC[C@H](C)Oc2ccc(NC(=O)c3ccccc3)cc2C(=O)N([C@@H](C)CO)C[C@H]1C	.	/	.	.	.	/
CCOc1ccc(CNC(=O)Cn2c(=O)c3cccn3c3ccccc32)cc1	.	41	.	.	.	.
Clc1ccc(C2[C@H]3CN(Cc4ccc(-c5ccccc5)cc4)[C@H](c4ccccc4)C34CC2(c2ccccc2)C4)cn1 (stereo partly specified)	.	/	/	.	.	/
Nc1nc(N)c2nc(-c3ccccc3)c(N)nc2n1	.	19	.	.	.	.
Cc1cc(NC(=O)CSc2nnc(NCc3ccccc3)s2)no1	.	22	.	.	.	.
SMILES	AF4-AF9 inh	dFosB act-1	RAD54 inh	S100A4 MyoIIA	RAD52 anneal inh	dFosB act-2
O=C(NNC(=O)c1ccc(-c2ccccc2)cc1)Nc1ccc(F)cc1F	.	30	.	.	.	.
COc1ccc2c3c(n(C)c2c1)[C@H](CO)N(C(=O)C1CCC1)CC31CCN(Cc2cccc(F)c2)CC1	?	/	/	.	.	/
COc1cc(/C=N/Nc2nc(C)cc(C)n2)ccc1OC(=O)c1ccco1	/	.	/	/	/	/
COc1cc(N=Nc2ccccc2C(=O)O)ccc1O	.	.	.	.	.	/
Cc1ccc[n+](CC(=O)Nc2cc(C(F)(F)F)ccc2Cl)c1	/	.	.	/	/	/
N#Cc1ccc(C23CC4(C2)[C@H](CN(Cc2ccc(-c5ccccc5)cc2)[C@@H]4c2ccccc2)C3c2ccc(Cl)nc2)cc1 (stereo partly specified)	/	16.8	.	/	/	.
CN(c1ccccc1)S(=O)(=O)c1ccc(NC(=S)NC(=O)c2ccccc2)cc1	/	.	.	/	/	/

Bioassay records deposited in PubChem by Broad Institute.
